Like-named read-outs stand apart in the source and are kept apart here.
Columns and labels:
[1] = assay type: in vivo, human (Japanese patients with type 2 diabetes mellitus); details: for AUC∞ / C max / CL/F / Vd/F / t ½: mean (SD); for t max: median (range)
Summary of the method: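 Single oral dose (100 or 200 mg) given before breakfast in a two-period crossover. Blood was drawn pre-dose and at 0.5–72 h (13 samples) into K2EDTA, iced, centrifuged, and plasma stored at −20 °C. Parent drug was measured by HPLC–MS/MS (1–2,000 ng/mL). Metabolites were measured by acetonitrile precipitation then HPLC–MS/MS (5–10,000 ng/mL). Group ratios are least square means with 90 % CI.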

[2] = system: urinary glucose excretion; assay: 24-h urinary glucose excretion, change from baseline; assay type: in vivo, human (Japanese patients with type 2 diabetes mellitus); details: both doses
Summary of the method: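 Each crossover period gave one oral single dose of test compound (100 or 200 mg) 10 min before breakfast, with ≥14-day washout and fixed meals. Change was taken from the baseline day.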

[3] = single dose of canagliflozin 100 mg; non-Japanese patients with normal renal function or mild renal impairment; cited from earlier work
[4] = Japanese patients with type 2 diabetes; cited from earlier work
blood glucose = details: phase III; non-Japanese type 2 diabetes patients with moderate renal impairment (eGFR ≥30 and <50 mL/min/1.73 m^2); cited from earlier work
[5] = canagliflozin 100 mg single dose
[6] = canagliflozin 100 mg single dose, moderate renal impairment (n = 12)
[7] = canagliflozin 100 mg, moderate renal impairment (n = 12)
[8] = canagliflozin 100 mg, normal renal function or mild renal impairment (n = 12)
[9] = canagliflozin 200 mg single dose
[10] = canagliflozin 200 mg single dose, moderate renal impairment (n = 12)
[11] = canagliflozin 200 mg, moderate renal impairment (n = 12)
[12] = canagliflozin 200 mg, normal renal function or mild renal impairment (n = 12)

SMILES: Cc1ccc([C@@H]2O[C@H](CO)[C@@H](O)[C@H](O)[C@H]2O)cc1Cc1ccc(-c2ccc(F)cc2)s1 [Canagliflozin, canagliflozin]
- time to reach maximum concentration (C max), median ([1]; 100 and 200 mg single doses): ≤ 1 h
- AUC∞ ratio (90 % CI) of least square means, moderate renal impairment relative to normal renal function or mild renal impairment [1, 5]: 1.258 (1.061–1.490)
- C max ratio (90 % CI) of least square means, moderate renal impairment relative to normal renal function or mild renal impairment [1, 5]: 0.982 (0.821–1.173)
- AUC∞ ratio (90 % CI) of least square means, moderate renal impairment relative to normal renal function or mild renal impairment ([1]; canagliflozin 100 mg single dose, listed as canagliflozin): 1.258 [1.061–1.490]
- AUC∞ [1, 6]: 8,766 (2551) ng·h/mL
- C max [1, 6]: 1,197.13 (310.56) ng/mL
- CL/F [1, 7]: 12.15 (2.87) L/h
- Vd/F [1, 7]: 264 (81) L
- t ½ [1, 7]: 15.50 (4.35) h
- t max [1, 7]: 1.0 (1.0–3.0) h
- CL/F [1, 8]: 15.24 (3.65) L/h
- Vd/F [1, 8]: 269 (66) L
- t ½ [1, 8]: 12.58 (3.14) h
- t max [1, 8]: 1.0 (1.0–3.0) h
- AUC∞ ratio (90 % CI) of least square means, moderate renal impairment relative to normal renal function or mild renal impairment [1, 9]: 1.216 (1.026–1.441)
- C max ratio (90 % CI) of least square means, moderate renal impairment relative to normal renal function or mild renal impairment [1, 9]: 0.989 (0.827–1.182)
- AUC∞ ratio (90 % CI) of least square means, moderate renal impairment relative to normal renal function or mild renal impairment ([1]; canagliflozin 200 mg single dose, listed as canagliflozin): 1.216 [1.026–1.441]
- AUC∞ [1, 10]: 17,835 (4434) ng·h/mL
- C max [1, 10]: 2,333.36 (414.90) ng/mL
- CL/F [1, 11]: 11.73 (2.36) L/h
- Vd/F [1, 11]: 242 (67) L
- t ½ [1, 11]: 15.15 (6.68) h
- t max [1, 11]: 1.0 (1.0–2.0) h
- CL/F [1, 12]: 14.43 (3.73) L/h
- Vd/F [1, 12]: 244 (53) L
- t ½ [1, 12]: 12.10 (2.66) h
- t max [1, 12]: 1.0 (1.0–6.0) h
- half-life (t ½) ([1]; patients with normal or mild renal impairment, both doses): over 12 h
- AUC from time zero to 24 h ([1]; single dose of 100 mg, Japanese population with mild or no renal impairment): 5,645 ng·h/mL
- ΔUGE24 h in moderate renal impairment relative to normal renal function or mild renal impairment [2]: approximately 70%
- mean 24-h urinary excretion ratio [3]: 0.55%
- body weight [4]: significantly reduced
- blood glucose-lowering effect compared with placebo (blood glucose): significant blood glucose-lowering effect

— article PMC4168221 (Clinical Drug Investigation, 2014)
